According to ChEMBL document CHEMBL1133486, “Synthesis and calpain inhibitory activity of alpha-ketoamides with 2,3-methanoleucine stereoisomers at the P2 position” (Bioorg Med Chem Lett, 2000):

Legend:
[1] = target: T1, Calpain-1 catalytic subunit (Sus scrofa, UniProt P35750); experiment: The compound was evaluated for inhibition of Calpain 1 from porcine erythrocytes; type: cell-based
T1 sequence (P35750 whole entry): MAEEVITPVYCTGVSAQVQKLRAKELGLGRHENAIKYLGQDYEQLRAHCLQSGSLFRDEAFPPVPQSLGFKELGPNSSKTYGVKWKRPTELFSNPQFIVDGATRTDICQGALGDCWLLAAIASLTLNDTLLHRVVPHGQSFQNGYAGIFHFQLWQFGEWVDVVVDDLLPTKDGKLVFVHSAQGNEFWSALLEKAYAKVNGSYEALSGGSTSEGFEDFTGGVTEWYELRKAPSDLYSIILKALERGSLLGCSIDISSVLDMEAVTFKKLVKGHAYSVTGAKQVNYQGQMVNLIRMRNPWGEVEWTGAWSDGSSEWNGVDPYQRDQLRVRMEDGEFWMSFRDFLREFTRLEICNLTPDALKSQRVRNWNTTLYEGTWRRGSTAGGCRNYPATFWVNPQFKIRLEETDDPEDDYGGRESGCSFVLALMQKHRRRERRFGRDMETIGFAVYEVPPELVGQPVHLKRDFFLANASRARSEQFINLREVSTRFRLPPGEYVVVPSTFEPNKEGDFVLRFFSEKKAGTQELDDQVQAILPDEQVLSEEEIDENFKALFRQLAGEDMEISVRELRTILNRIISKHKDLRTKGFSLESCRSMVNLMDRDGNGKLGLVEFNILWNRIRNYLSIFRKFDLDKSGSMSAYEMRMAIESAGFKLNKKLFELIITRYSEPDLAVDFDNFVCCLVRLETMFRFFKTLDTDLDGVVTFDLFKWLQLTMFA
How it was run: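 Substrate was Suc-Leu-Tyr-AMC at two concentrations, inhibitor varied, and 5 mM CaCl2 started the reaction. Fluorescence increase (ex 370, em 440 nm) was read at ambient temperature. Ki came from Dixon plots of triplicate means.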

Cathepsin B = Cathepsin B (Homo sapiens, UniProt P07858); experiment: The compound was evaluated for inhibition of cathepsin B from human liver
How it was run: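 Cathepsin B from human liver, assayed in 20 mM NaOAc pH 5.2, 0.5 mM DTT, 2% DMSO. Ki was obtained from Dixon plots (1/v versus inhibitor concentration, intersecting lines) using the average of triplicate assays.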

[2] = Selectivity ratio of Ki values for cathepsin B inhibition by those for calpain I inhibition

Compound | Ki [1] | Ki (Cathepsin B) | Selectivity ratio [2]
CC(C)[C@H]1C[C@@]1(NC(=O)OCc1ccccc1)C(=O)N[C@@H](Cc1ccccc1)C(=O)C(=O)NCCc1ccccc1 | 11.1 µM | 5.05 µM | 0.5
CC(C)[C@H]1C[C@]1(NC(=O)OCc1ccccc1)C(=O)N[C@@H](Cc1ccccc1)C(=O)C(=O)NCCc1ccccc1 | 6.15 µM | 1.26 µM | 0.2
CC(C)C[C@H](NC(=O)OCc1ccccc1)C(=O)N[C@@H](Cc1ccccc1)C(=O)C(=O)NCCc1ccccc1 | 0.07 µM | 0.3 µM | 4
CC(C)[C@@H]1C[C@]1(NC(=O)OCc1ccccc1)C(=O)N[C@@H](Cc1ccccc1)C(=O)C(=O)NCCc1ccccc1 | 40 µM | 4.56 µM | 0.1
CC(C)[C@@H]1C[C@@]1(NC(=O)OCc1ccccc1)C(=O)N[C@@H](Cc1ccccc1)C(=O)C(=O)NCCc1ccccc1 | 0.75 µM | 6.78 µM | 9
